{"data": "Measured values of several laboratories", "cell line": "MIA PaCa-2", "read-out": "cell growth or viability", "note": "Each line is one published result; the experiments were not run side by side. pIC50: −log10 of the molar value."}
{"Compound": "N#CSCc1cc(=O)oc2cc(O)ccc12", "technique": "SRB", "endpoint": "GI50", "result": "5.3 µM"}
{"Compound": "CNC(=O)c1ccccc1Nc1cc(Nc2ccc(N3CCOCC3)cc2OC)ncc1C(F)(F)F", "technique": "MTT", "time": "48 h", "endpoint": "pIC50", "result": 5.75}
{"Compound": "O=C1C(Cl)=C(NCCCN2CCCCC2)C(=O)c2ccccc21", "technique": "MTT", "endpoint": "pIC50", "result": 5.32}
{"Compound": "Cc1cc(=O)oc2cc(OCCCCSC#N)ccc12", "technique": "SRB", "endpoint": "GI50", "result": "6.3 µM"}
{"Compound": "COc1ccc2c(C(=O)C(C#N)=Cc3cn(C)c4ccccc34)c[nH]c2c1", "technique": "MTT", "time": "48 h", "endpoint": "pIC50", "result": "< 4.40"}
{"Compound": "O=C1C(Cl)=C(NCCN2CCOCC2)C(=O)c2ccccc21", "technique": "MTT", "endpoint": "pIC50", "result": 4.71}
{"Compound": "CCCOc1ccc2[nH]cc(C(=O)C(C#N)=Cc3cn(CC)c4ccccc34)c2c1", "technique": "MTT", "time": "48 h", "endpoint": "pIC50", "result": 5.28}
{"Compound": "CC(=O)N1CCC(Nc2cc(C(=O)NC[C@H](O)CN3CCc4ccccc4C3)ncn2)CC1", "technique": "CCK-8", "time": "72 h", "endpoint": "pIC50", "result": "< 4.00"}
{"Compound": "Cc1sc2c(c1C)C(c1ccc(Cl)cc1)=N[C@@H](CC(=O)NCCCCNC(=O)COc1cccc3c1C(=O)N(C1CCC(=O)NC1=O)C3=O)c1nnc(C)n1-2 (some centres unmarked)", "technique": "CCK-8", "time": "72 h", "endpoint": "pIC50", "result": "< 5.00"}
{"Compound": "CC1=CC(=O)C(C(C)C)=CC1=O", "technique": "SRB", "time": "48 h", "endpoint": "pIC50", "result": 4.48}
{"Compound": "CCOc1ccc2[nH]cc(C(=O)C(C#N)=Cc3cn(C)c4ccccc34)c2c1", "technique": "MTT", "time": "48 h", "endpoint": "pIC50", "result": 5.87}
